Measurements gathered from unrelated publications.
Protocols differ between the studies behind these lines.
Target: BDNF/NT-3 growth factors receptor (NTRK2, Homo sapiens, UniProt Q16620)

For Nc1ncnc2occ(-c3ccc(NC(=O)Nc4cc(C(F)(F)F)ccc4F)cc3)c12, the remaining signal was 1.4% (cell-free assay; 20 µM).
With O=C1CCc2cc(Nc3cc(OC4CCOCC4)c([N+](=O)[O-])cc3Cl)ccc2N1 the remaining binding was 100% (cell-free assay, competition with immobilised ligand; 1 µM).
The remaining activity of Cc1sc(C(=O)NC2COC2)cc1-n1cc(NC(=O)Nc2c(F)cccc2Cl)cn1 is reported as 92.4% (enzyme activity, inhibitor; 10 µM).
O=C(Nc1ccc(C(F)(F)F)cc1)Nc1cccc(C(=O)Nc2ccc3[nH]nc(-c4ccccc4)c3c2)c1 has an inhibition of 14.7% (enzyme activity, inhibitor, FRET; 1 µM).
CCN(CC)c1ccc(C2=NNC(=O)CC2C)cc1[N+](=O)[O-] (centres unmarked) gave a remaining activity of 87% (enzyme activity, inhibitor; 10 µM).
Cc1ccc(NC(=O)c2ccc(C)c(C(F)(F)F)c2)cc1C#Cc1nn(C2CCC(O)CC2)c2ncnc(N)c12 (centres unmarked) gave a remaining signal of 4% (cell-free assay; 10 µM).
The remaining binding of CCCOc1ccc([C@@H]2[C@@H](C(=O)O)[C@H](c3ccc4c(c3)OCO4)CN2CC(=O)Nc2c(CC)cccc2CC)cc1 is reported as 100% (cell-free assay, competition with immobilised ligand; 1 µM).
CCN(CC)CCNC(=O)c1c(C)[nH]c(/C=C2\C(=O)Nc3ccc(F)cc32)c1C has an inhibition of 70% (cell-free assay; 0.3 µM).
O=C(Nc1ccc2[nH]ncc2c1)c1cccc(NC(=S)Nc2ccc(C(F)(F)F)cc2)c1 gave an inhibition of 19.6% (enzyme activity, inhibitor, FRET; 1 µM).
For CC1=C(C#N)[C@@H](c2ccc3[nH]nc(C)c3c2)C(C#N)=C(c2ccc(Cl)cc2)N1, the remaining binding was 85.2% (cell-free assay, competition with immobilised ligand; 1 µM).
O=C(Nc1cnn2ccc(N3CCC[C@@H]3c3cc(F)ccc3F)nc12)N1CC[C@H](O)C1 gave an inhibition of 100% (enzyme activity, inhibitor, FRET; 1 µM).
With Oc1cccc(-c2nc(N3CCOCC3)c3oc4ncccc4c3n2)c1 the remaining signal was 90.2% (cell-free assay; 0.5 µM).
For Cc1cc(C)c(-n2ccn3nc(-c4cccnc4)cc23)cc1NC(=O)c1cc(C#N)cc(S(F)(F)(F)(F)F)c1, the remaining binding was 54.8% (cell-free assay, competition with immobilised ligand; 0.1 µM).
The inhibition of O=C(Nc1cccc(C(=O)Nc2ccc3[nH]ncc3c2)c1)Nc1ccccc1Cl is reported as 20.6% (enzyme activity, inhibitor, FRET; 1 µM).
CCC(=O)N[C@@H]1CC[C@H](C(=O)N(C)c2ccc(-c3nc4ccccc4o3)cc2)C1 gave a remaining binding of 100% (cell-free assay, competition with immobilised ligand; 1 µM).
For O=C(Nc1cccc(C(=O)Nc2ccc3[nH]ncc3c2)c1)Nc1ccccc1F, the inhibition was 27.8% (enzyme activity, inhibitor, FRET; 1 µM).
CC(C)(C)c1nc2c(s1)c1nc(N)ncc1c1ccc(NS(=O)(=O)c3c(F)cccc3F)c(F)c12 gave a remaining activity of 65% (enzyme activity, inhibitor, radiometric; 1 µM).
Cc1ccc(NC(=O)c2ccc(CN3CCN(C)CC3)cc2)cc1Nc1nc(-c2cccnc2)cs1 gave a remaining signal of 101% (cell-free assay; 0.5 µM).
Cc1c(NC(=O)c2cc(C(N)=O)nc3cc(F)ccc23)c(C(F)(F)F)nn1Cc1ccc(C(C)(C)C)cc1 gave a remaining binding of 100% (cell-free assay, competition with immobilised ligand; 1 µM).
For O=C(Nc1ccc2[nH]ncc2c1)c1cccc(NC(=S)Nc2cc(C(F)(F)F)cc(C(F)(F)F)c2)c1, the inhibition was 11.2% (enzyme activity, inhibitor, FRET; 1 µM).
